According to ChEMBL document CHEMBL2375313, “Synthesis, in vitro antitumor evaluation and DNA-binding study of novel tetrahydroquinolines and some derived tricyclic and tetracyclic ring systems” (Eur J Med Chem, 2013):

Legend:
Assay type in all cases: functional
NCI-H23 = experiment: Cytotoxicity against human NCI-H23 cells assessed as growth inhibition at 10 uM after 48 hrs by sulphorhodamine B assay; conditions: NCI-H23, 48 h, read-out: GI
Procedure, shortened: (§1)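 NCI-60 one-dose screen per the NCI Drug Evaluation Branch protocol. Cells given a single 10 µM concentration with 48 h continuous exposure. Growth estimated by sulphorhodamine B protein assay. Result expressed as percentage growth inhibition relative to untreated growth.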

[1] = Cytotoxicity against human EKVX cells assessed as growth inhibition at 10 uM after 48 hrs by sulphorhodamine B assay; conditions: read-out: GI; procedure, shortened: as §1
A549 = experiment: Cytotoxicity against human A549 cells assessed as growth inhibition at 10 uM after 48 hrs by sulphorhodamine B assay; conditions: A549, 48 h, read-out: GI; procedure, shortened: as §1
NCI/ADR-RES = experiment: Cytotoxicity against human NCI/ADR-RES cells assessed as growth inhibition at 10 uM after 48 hrs by sulphorhodamine B assay; conditions: read-out: GI; procedure, shortened: as §1
SNB-75 = experiment: Cytotoxicity against human SNB75 cells assessed as growth inhibition at 10 uM after 48 hrs by sulphorhodamine B assay; conditions: SNB-75, 48 h, read-out: GI; procedure, shortened: as §1
U-251 = experiment: Cytotoxicity against human U251 cells assessed as growth inhibition at 10 uM after 48 hrs by sulphorhodamine B assay; conditions: U-251, 48 h, read-out: GI; procedure, shortened: as §1
SNB-19 = experiment: Cytotoxicity against human SNB19 cells assessed as growth inhibition at 10 uM after 48 hrs by sulphorhodamine B assay; conditions: SNB-19, 48 h, read-out: GI; procedure, shortened: as §1
SF-295 = experiment: Cytotoxicity against human SF295 cells assessed as growth inhibition at 10 uM after 48 hrs by sulphorhodamine B assay; conditions: SF-295, 48 h, read-out: GI; procedure, shortened: as §1
DU-145 = experiment: Cytotoxicity against human DU145 cells assessed as growth inhibition at 10 uM after 48 hrs by sulphorhodamine B assay; conditions: DU-145, 48 h, read-out: GI; procedure, shortened: as §1
SF-268 = experiment: Cytotoxicity against human SF268 cells assessed as growth inhibition at 10 uM after 48 hrs by sulphorhodamine B assay; conditions: SF-268, 48 h, read-out: GI; procedure, shortened: as §1
PC-3 = experiment: Cytotoxicity against human PC3 cells assessed as growth inhibition at 10 uM after 48 hrs by sulphorhodamine B assay; conditions: PC-3, 48 h, read-out: GI; procedure, shortened: as §1
UACC-62 = experiment: Cytotoxicity against human UACC62 cells assessed as growth inhibition at 10 uM after 48 hrs by sulphorhodamine B assay; conditions: UACC-62, 48 h, read-out: GI; procedure, shortened: as §1
SK-MEL-2 = experiment: Cytotoxicity against human SK-MEL-2 cells assessed as growth inhibition at 10 uM after 48 hrs by sulphorhodamine B assay; conditions: SK-MEL-2, 48 h, read-out: GI; procedure, shortened: as §1
SK-MEL-5 = experiment: Cytotoxicity against human SK-MEL-5 cells assessed as growth inhibition at 10 uM after 48 hrs by sulphorhodamine B assay; conditions: SK-MEL-5, 48 h, read-out: GI; procedure, shortened: as §1
M14 = experiment: Cytotoxicity against human M14 cells assessed as growth inhibition at 10 uM after 48 hrs by sulphorhodamine B assay; conditions: M14, 48 h, read-out: GI; procedure, shortened: as §1
LOX IMVI = experiment: Cytotoxicity against human LOXIMVI cells assessed as growth inhibition at 10 uM after 48 hrs by sulphorhodamine B assay; conditions: read-out: GI; procedure, shortened: as §1
UO-31 = experiment: Cytotoxicity against human UO31 cells assessed as growth inhibition at 10 uM after 48 hrs by sulphorhodamine B assay; conditions: UO-31, 48 h, read-out: GI; procedure, shortened: as §1
CAKI-1 = experiment: Cytotoxicity against human Caki1 cells assessed as growth inhibition at 10 uM after 48 hrs by sulphorhodamine B assay; conditions: CAKI-1, 48 h, read-out: GI; procedure, shortened: as §1
RXF 393 = experiment: Cytotoxicity against human RXF393 cells assessed as growth inhibition at 10 uM after 48 hrs by sulphorhodamine B assay; conditions: RXF 393, 48 h, read-out: GI; procedure, shortened: as §1
ACHN = experiment: Cytotoxicity against human ACHN cells assessed as growth inhibition at 10 uM after 48 hrs by sulphorhodamine B assay; conditions: read-out: GI; procedure, shortened: as §1
SR = experiment: Cytotoxicity against human SR cells assessed as growth inhibition at 10 uM after 48 hrs by sulphorhodamine B assay; conditions: read-out: GI; procedure, shortened: as §1
A498 = experiment: Cytotoxicity against human A498 cells assessed as growth inhibition at 10 uM after 48 hrs by sulphorhodamine B assay; conditions: A498, 48 h, read-out: GI; procedure, shortened: as §1
RPMI-8226 = experiment: Cytotoxicity against human RPMI8226 cells assessed as growth inhibition at 10 uM after 48 hrs by sulphorhodamine B assay; conditions: RPMI-8226, 48 h, read-out: GI; procedure, shortened: as §1
MOLT-4 = experiment: Cytotoxicity against human MOLT4 cells assessed as growth inhibition at 10 uM after 48 hrs by sulphorhodamine B assay; conditions: MOLT-4, 48 h, read-out: GI; procedure, shortened: as §1
K562 = experiment: Cytotoxicity against human K562 cells assessed as growth inhibition at 10 uM after 48 hrs by sulphorhodamine B assay; conditions: K562, 48 h, read-out: GI; procedure, shortened: as §1
HL-60(TB) = experiment: Cytotoxicity against human HL-60(TB) cells assessed as growth inhibition at 10 uM after 48 hrs by sulphorhodamine B assay; conditions: HL-60, 48 h, read-out: GI
Procedure, shortened: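 NCI-60 one-dose primary screen run to the Drug Evaluation Branch protocol. Cells are exposed to a single 10 µM concentration for 48 h continuously, and growth is read by SRB protein assay. Data are reported as percent growth of treated cells, expressed as % growth inhibition.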

SK-OV-3 = experiment: Cytotoxicity against human SKOV3 cells assessed as growth inhibition at 10 uM after 48 hrs by sulphorhodamine B assay; conditions: SK-OV-3, 48 h, read-out: GI; procedure, shortened: as §1
CCRF-CEM = experiment: Cytotoxicity against human CCRF-CEM cells assessed as growth inhibition at 10 uM after 48 hrs by sulphorhodamine B assay; conditions: read-out: GI; procedure, shortened: as §1
OVCAR-5 = experiment: Cytotoxicity against human OVCAR5 cells assessed as growth inhibition at 10 uM after 48 hrs by sulphorhodamine B assay; conditions: OVCAR-5, 48 h, read-out: GI; procedure, shortened: as §1
OVCAR-4 = experiment: Cytotoxicity against human OVCAR4 cells assessed as growth inhibition at 10 uM after 48 hrs by sulphorhodamine B assay; conditions: OVCAR-4, 48 h, read-out: GI; procedure, shortened: as §1
IGROV-1 = experiment: Cytotoxicity against human IGROV1 cells assessed as growth inhibition at 10 uM after 48 hrs by sulphorhodamine B assay; conditions: IGROV-1, 48 h, read-out: GI; procedure, shortened: as §1
T47D = experiment: Cytotoxicity against human T47D cells assessed as growth inhibition at 10 uM after 48 hrs by sulphorhodamine B assay; conditions: read-out: GI; procedure, shortened: as §1
Hs-578T = experiment: Cytotoxicity against human Hs578T cells assessed as growth inhibition at 10 uM after 48 hrs by sulphorhodamine B assay; conditions: read-out: GI; procedure, shortened: as §1
NCI-H522 = experiment: Cytotoxicity against human NCI-H522 cells assessed as growth inhibition at 10 uM after 48 hrs by sulphorhodamine B assay; conditions: NCI-H522, 48 h, read-out: GI; procedure, shortened: as §1
HT-29 = experiment: Cytotoxicity against human HT-29 cells assessed as growth inhibition at 10 uM after 48 hrs by sulphorhodamine B assay; conditions: HT-29, 48 h, read-out: GI; procedure, shortened: as §1
MCF7 = experiment: Cytotoxicity against human MCF7 cells assessed as growth inhibition at 10 uM after 48 hrs by sulphorhodamine B assay; conditions: MCF7, 48 h, read-out: GI; procedure, shortened: as §1
MDA-MB-435 = experiment: Cytotoxicity against human MDA-MB-435 cells assessed as growth inhibition at 10 uM after 48 hrs by sulphorhodamine B assay; conditions: MDA-MB-435, 48 h, read-out: GI; procedure, shortened: as §1
HCT-15 = experiment: Cytotoxicity against human HCT15 cells assessed as growth inhibition at 10 uM after 48 hrs by sulphorhodamine B assay; conditions: HCT-15, 48 h, read-out: GI; procedure, shortened: as §1
MDA-MB-468 = experiment: Cytotoxicity against human MDA-MB-468 cells assessed as growth inhibition at 10 uM after 48 hrs by sulphorhodamine B assay; conditions: MDA-MB-468, 48 h, read-out: GI; procedure, shortened: as §1
HCT-116 = experiment: Cytotoxicity against human HCT116 cells assessed as growth inhibition at 10 uM after 48 hrs by sulphorhodamine B assay; conditions: HCT-116, 48 h, read-out: GI; procedure, shortened: as §1

SMILES: COc1ccc(-c2c3c(nc4ncn(N)c(=N)c24)C(C)CCC3)cc1 (stereo not given)
- inhibition of growth at 10 µM (NCI-H23): 14.4%
- inhibition of growth at 10 µM [1]: 21.5%
- inhibition of growth at 10 µM (A549): < 10%
- inhibition of growth at 10 µM (NCI/ADR-RES): < 10%
- inhibition of growth at 10 µM (SNB-75): 14.3%
- inhibition of growth at 10 µM (U-251): 16.7%
- inhibition of growth at 10 µM (SNB-19): < 10%
- inhibition of growth at 10 µM (SF-295): < 10%
- inhibition of growth at 10 µM (DU-145): < 10%
- inhibition of growth at 10 µM (SF-268): < 10%
- inhibition of growth at 10 µM (PC-3): < 10%
- inhibition of growth at 10 µM (UACC-62): 24%
- inhibition of growth at 10 µM (SK-MEL-2): 11%
- inhibition of growth at 10 µM (SK-MEL-5): < 10%
- inhibition of growth at 10 µM (M14): < 10%
- inhibition of growth at 10 µM (LOX IMVI): < 10%
- inhibition of growth at 10 µM (UO-31): < 10%
- inhibition of growth at 10 µM (CAKI-1): 10%
- inhibition of growth at 10 µM (RXF 393): < 10%
- inhibition of growth at 10 µM (ACHN): 14.5%
- inhibition of growth at 10 µM (SR): < 10%
- inhibition of growth at 10 µM (A498): < 10%
- inhibition of growth at 10 µM (RPMI-8226): < 10%
- inhibition of growth at 10 µM (MOLT-4): < 10%
- inhibition of growth at 10 µM (K562): < 10%
- inhibition of growth at 10 µM (HL-60(TB)): < 10%
- inhibition of growth at 10 µM (SK-OV-3): < 10%
- inhibition of growth at 10 µM (CCRF-CEM): < 10%
- inhibition of growth at 10 µM (OVCAR-5): < 10%
- inhibition of growth at 10 µM (OVCAR-4): 20%
- inhibition of growth at 10 µM (IGROV-1): < 10%
- inhibition of growth at 10 µM (T47D): 18.1%
- inhibition of growth at 10 µM (Hs-578T): < 10%
- inhibition of growth at 10 µM (NCI-H522): 26%
- inhibition of growth at 10 µM (HT-29): < 10%
- inhibition of growth at 10 µM (MCF7): < 10%
- inhibition of growth at 10 µM (MDA-MB-435): 19%
- inhibition of growth at 10 µM (HCT-15): 25%
- inhibition of growth at 10 µM (MDA-MB-468): < 10%
- inhibition of growth at 10 µM (HCT-116): 22.3%
